SIAE primary: blocks human sialic acid acetylesterase; SIAE FP-Rh probe binding, fluorescence polarization; AID 1053197; Q9HAT2; inhibition, % at 9.66 µM; 0.69% of 370,000 active;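 active = inhibition above a cutoff: mean of compounds within the control limits plus 3 SD of those, cut at about 17% in these data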
DAGLB inhibitor: diacylglycerol lipase beta (human) inhibition; inhibition, % at 5.17 µM; HEK293T DAGLB membrane lysate, EnzChek fluorogenic substrate; Q8NCG7; 0.059% of 340,000 active; in the data active = inhibition above about 34%
Target sequence (Q8NCG7 whole entry, looked up): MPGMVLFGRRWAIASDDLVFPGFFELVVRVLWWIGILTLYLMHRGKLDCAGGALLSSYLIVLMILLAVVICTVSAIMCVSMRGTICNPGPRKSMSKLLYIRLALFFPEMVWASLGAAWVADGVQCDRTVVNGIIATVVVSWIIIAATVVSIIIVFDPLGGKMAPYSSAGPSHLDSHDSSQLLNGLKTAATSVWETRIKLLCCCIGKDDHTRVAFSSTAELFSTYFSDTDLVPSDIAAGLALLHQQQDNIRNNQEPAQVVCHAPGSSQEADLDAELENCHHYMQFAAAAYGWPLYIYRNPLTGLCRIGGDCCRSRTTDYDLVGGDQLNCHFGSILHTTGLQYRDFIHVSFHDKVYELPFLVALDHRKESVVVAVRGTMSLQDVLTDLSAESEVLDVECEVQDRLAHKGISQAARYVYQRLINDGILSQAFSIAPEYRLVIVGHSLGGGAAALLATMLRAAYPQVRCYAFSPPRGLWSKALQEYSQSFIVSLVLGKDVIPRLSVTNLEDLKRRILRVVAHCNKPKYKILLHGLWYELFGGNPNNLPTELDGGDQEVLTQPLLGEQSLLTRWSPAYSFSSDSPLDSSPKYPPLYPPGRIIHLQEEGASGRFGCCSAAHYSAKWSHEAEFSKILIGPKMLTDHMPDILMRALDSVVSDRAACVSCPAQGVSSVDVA
mABHD4 FP: ABHD4 (mouse) inhibition, primary FP screen | Q8VD66 | AID 720543 | inhibition, % at 8.92 µM | purified mABHD4, FP-Rh probe fluorescence polarization | 0.54% of 370,000 active;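 active = inhibition exceeding the mean over every tested compound plus 3 SD, cut at about 30% in these data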
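Assay system: mABHD4 protein; medium: HEPES pH 7.0, NaCl, Pluronic buffer; dosing: 8.92 µM, single dose; schedule: 45 min + 60 min at 25 °C; signal: FP readout, ex 525 nm / em 598 nm; read-out: normalized percent inhibition of probe labeling; repeats: single replicate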
HTRA1 inh: blocks human HTRA1 serine peptidase | Q92743 | recombinant HTRA1, FP-rhodamine activity-based probe, fluorescence polarization | inhibition, % at 5.96 µM | 0.5% of 340,000 active | AID 504803; in the data active = inhibition above about 36%
TCR CD3 inh: inhibitors of human TCR-CD3 interaction; TAMRA-labeled TCR probe fluorescence, biochemical; inhibition, % at 9.4 µM; 0.37% of 360,000 active; in the data active = inhibition above about 19%;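 note: recombinant mutant TCR 2C K166C tagged with TAMRA read by polarization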
Each line names hits and unclear results; the compound was inactive in the other large screens. Only some compounds are listed: those with a hit (about 1.6% of all), similar ones and a draw of the others.

C#CCNC(=O)C[C@H]1C(=O)N(CCc2ccc(Cl)cc2)C2=CCCC[C@@]21C(=O)OCC	none (no result: DAGLB inhibitor, HTRA1 inh, TCR CD3 inh)
O=C(NCCN1CCC(n2c(=O)[nH]c3cc(Cl)ccc32)CC1)c1ccc(F)cc1	none (no result: DAGLB inhibitor, HTRA1 inh)
O=S1(=O)c2ccc(N3CCSCC3)cc2Oc2ccccc2CN1Cc1cn(Cc2ccc(F)cc2)nn1	none (no result: DAGLB inhibitor, HTRA1 inh, TCR CD3 inh)
Cc1ncc(CO)c(/C=N/NC(=S)Nc2ccc(Cl)c(Cl)c2)c1O	SIAE primary 19
COc1ccc(C=CC(=O)c2ccc([N+](=O)[O-])cc2)cc1	none
NC(=O)c1c(N)[nH]c(C(=O)c2ccccc2)c1-c1ccccc1	none (no result: DAGLB inhibitor, HTRA1 inh)
COC[C@@H](OC(C)=O)[C@H]1OCc2ccccc2[C@@H]1/C=C/c1ccccc1	none (no result: DAGLB inhibitor, HTRA1 inh, TCR CD3 inh)
Nc1sc2c(c1C(=O)NC1CCS(=O)(=O)C1)CCCC2 (stereo not drawn)	SIAE primary 22
O=[N+]([O-])c1cc(CN2CCCC2)c2cccnc2c1O	HTRA1 inh 54 (no result: SIAE primary, mABHD4 FP, TCR CD3 inh)
Cc1ccc(-c2cnc3n2CCCCC3)cc1	none
COc1ccc(COc2cc(-c3cccc(OC)c3)nc3ccc(NC(=O)c4ccc(OC)cc4)cc23)cc1	none
CC(=O)Nc1ccc(N2CCN(c3ccc(F)cc3)CC2)cc1	none
CCOC(=O)c1c(NC(C)=O)sc2c(O)c(Br)cc(Br)c12	mABHD4 FP 36
COc1ccc(C(NC(C)=O)c2nccc3cc(OC)c(OC)cc23)cc1OC (stereo not drawn)	none
Oc1ccc(/C=N/NC(=S)Nc2cccnc2)cc1O	TCR CD3 inh 24
Oc1ccccc1-c1nnc(COc2ccccc2)o1	TCR CD3 inh 34
COc1cc([C@@H]2OC[C@@H]3[C@H]2CO[C@@H]3c2ccc3c(c2)OCO3)ccc1O	none
O=C(O)c1ccc(S(=O)(=O)/N=C2\C=C(Nc3ccccc3F)C(=O)c3ccccc32)cc1	mABHD4 FP 58
C[C@H](CO)N1C[C@H](C)[C@@H](CN(C)C(=O)Nc2ccccc2)Oc2c(NC(=O)C3CCCCC3)cccc2C1=O	SIAE primary 18
Cc1ncc(CO)c(/C=N/NC(=S)Nc2cccc(Cl)c2)c1O	HTRA1 inh 43 (no result: SIAE primary, mABHD4 FP, TCR CD3 inh)
CC(=O)NC(c1ccco1)c1cc(F)c2cccnc2c1O (stereo not drawn)	none
CC(C)c1ccc(S(=O)(=O)/N=C2\C=C(NS(=O)(=O)c3ccccc3)C(=O)c3ccccc32)cc1	mABHD4 FP 51
CCOC(=O)c1c(C)[nH]c(C(=O)N/N=C\c2ccccc2O)c1C	none
O=C(Cc1cccc2ccccc12)Nc1ccc(-c2cc3ccccc3oc2=O)cc1	TCR CD3 inh 38
COc1cc(CC2COC(c3ccc(O)c(OC)c3)C2COC(C)=O)ccc1O (stereo not drawn)	TCR CD3 inh 23
CNC(=O)COc1ccc(Cl)c2cccnc12	none
O=S1(=O)c2c(cccc2N2CCSCC2)Oc2ccccc2CN1Cc1cn(Cc2cccc(C(F)(F)F)c2)nn1	none (no result: DAGLB inhibitor, HTRA1 inh, TCR CD3 inh)
COc1ccc(-c2cc(-c3nc4ccccn4c3NCc3ccccc3)ccc2OC)cc1	SIAE primary 21
Cc1ccc(-c2noc(CCCC(=O)N3CCOCC3)n2)cc1	none
Nc1ccccc1Sc1nc2ccccc2[nH]1	SIAE primary 18
COc1cccc(N2C(=O)CC(Nc3ccc(N4CCOCC4)cc3)C2=O)c1 (stereo not drawn)	HTRA1 inh 51 (no result: SIAE primary, mABHD4 FP, TCR CD3 inh)
C[C@@H]1COc2cc(N3CCOCC3)ccc2S(=O)(=O)N1	none (no result: DAGLB inhibitor, HTRA1 inh)
Cc1cc(O)c2c(c1O)C(=O)[C@]13C(=C2O)C(=O)[C@@H]2[C@@H](O)[C@H]1[C@@H]1[C@H](O)[C@H]3C(=O)C3=C(O)c4c(O)cc(C)c(O)c4C(=O)[C@]312	HTRA1 inh 41 (no result: SIAE primary, mABHD4 FP, TCR CD3 inh)
COc1ccc(C(=O)N/N=C/c2c[nH]c3ccccc23)cc1	none
CCCC[C@H]1C2CC(OC(=O)Nc3ccccc3C(F)(F)F)C(C2)[C@H]2CCCCN21 (stereo partly drawn)	none (no result: DAGLB inhibitor, HTRA1 inh, TCR CD3 inh)
Cc1cc(NS(=O)(=O)c2ccc(Nc3nc(-c4ccc(O)cc4)cs3)cc2)no1	mABHD4 FP 42
CCCC(=O)NC(c1ccccc1OC)c1ccc2cccnc2c1O (stereo not drawn)	none (no result: SIAE primary, mABHD4 FP, TCR CD3 inh)
COC(=O)[C@]12C[C@H](CC(=O)NCc3cccs3)C(=O)N(Cc3ccco3)C1=C[C@H](COCc1ccccc1)O[C@@H]2C	none (no result: DAGLB inhibitor, HTRA1 inh, TCR CD3 inh)
Oc1c(Cl)cc(CN2CCCCC2)c2cccnc12	HTRA1 inh 46 (no result: SIAE primary, mABHD4 FP, TCR CD3 inh)
COc1cccc(C(=O)N[C@H](C(=O)N2CCC[C@H]2C(=O)NC2CCCC2)c2ccccc2)c1	none (no result: DAGLB inhibitor, HTRA1 inh)
c1ccc(-c2nc3c(ccc4ccccc43)[nH]2)nc1	SIAE primary 29
COc1cccc2sc(Nc3nc(-c4cc5ccccc5oc4=O)cs3)nc12	TCR CD3 inh 19
CCN(CC)C(=O)CSc1nnc(-c2ccc(C(C)(C)C)cc2)n1Cc1ccco1	none (no result: DAGLB inhibitor, HTRA1 inh, TCR CD3 inh)
COc1ccc(C2CC(=O)C(c3ccc(Cl)c(Cl)c3)=CN2Cc2ccccc2)cc1 (stereo not drawn)	none (no result: DAGLB inhibitor, HTRA1 inh)
CC1CCN(C(=O)COc2cccc3c2CCN(Cc2ccccc2)C3=O)CC1	SIAE primary 17
O=CN1CCN(C(=O)C2CCN(c3ncnc4c3sc3cccc(F)c34)CC2)CC1	none (no result: DAGLB inhibitor, HTRA1 inh, TCR CD3 inh)
Cc1ccc2oc(C(=O)Nc3ccc(S(=O)(=O)Nc4onc(C)c4C)cc3)c(C)c2c1	none
COc1ccc(CN2C(=O)[C@]3(NCCc4c3[nH]c3ccc(OC)cc43)c3cc(F)ccc32)cc1	none (no result: DAGLB inhibitor, HTRA1 inh, TCR CD3 inh)
C/C(=N\NC(=O)c1cc(O)cc(O)c1)c1ccc(NC(=O)Cc2ccccc2)cc1	SIAE primary 24, TCR CD3 inh 41
Cc1ccc(C(=O)OCC(=O)Nc2ccccc2N2CCOCC2)cc1	SIAE primary 18
CN1CCN(c2ccc(-c3cc(NC=O)c4ncc(-c5ccc(F)c(Cl)c5)n4c3)cc2)CC1	SIAE primary 18 (no result: DAGLB inhibitor, HTRA1 inh)
COc1ccc2c(c1)c(=O)oc1c(C)c(OCc3cc(C(=O)O)oc3C)ccc12	mABHD4 FP 32
COc1ccc(C(=O)N/N=C/c2cc3ccccc3[nH]c2=S)cc1	TCR CD3 inh 30
CCOC(=O)C(NC(=O)Nc1ccc(F)cc1F)(Oc1ccc(F)cc1)C(F)(F)F (stereo not drawn)	none
COC(=O)[C@]12C[C@H](CC(=O)N3CCCC3)C(=O)N(CCC3=CCCCC3)C1=C[C@H](C(C)C)O[C@@H]2C1CC1	none (no result: DAGLB inhibitor, HTRA1 inh, TCR CD3 inh)
CCc1[nH]nc2c1C(c1cccc(OC(=O)N3CCOCC3)c1)C(C#N)=C(N)O2 (stereo not drawn)	SIAE primary 25
COc1cc(/C=N/Nc2nc3c(c(=O)n(C)c(=O)n3C)n2Cc2ccccc2)ccc1OC(=O)c1ccco1	SIAE primary 21
COc1cc(/C=C2\SC(=O)N(c3ccc(Cl)cc3)C2=O)cc([N+](=O)[O-])c1O	mABHD4 FP 37
COc1ccc(S(=O)(=O)Nc2ccc(O)c3ccccc23)cc1	mABHD4 FP 37
CN(C(=O)c1ccc(S(=O)(=O)N2CCCC2)cc1)C1CCCCC1	none
O=C(NC(c1ccccc1)c1cc(Cl)c2cccnc2c1O)c1cccnc1 (stereo not drawn)	none (no result: DAGLB inhibitor, HTRA1 inh)
